Fewer inactive variants are shown than the library holds.
B1: tRNA (parent)
chain: GUUCCGUUGGCGUAAUGGUAACGCGUCUCCCUCCUAAGGAGAAGACUGCGGGUUCGAGUCCCGUACGGAACG

Variants of: B1
Experiment: yeast fitness relative to wild type (ratio to wild type); higher = fitter; tRNA-Arg(CCU), competitive growth, 37 C, YPD
Outline: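 Variants of the tRNA-Arg(CCU) gene were chemically synthesised with a 3% per-site mutation rate across 69 sites and placed at the native genomic locus in Saccharomyces cerevisiae. Six parallel replicates of the pooled strains were competed in YPD at 37°C for 24 hours, and gene amplicons from the start and end populations were read by 100-nucleotide paired-end sequencing. Darwinian fitness relative to wild type was derived from changes in genotype frequencies. Genotypes required ≥ 100 starting reads, and estimates < 0.5 were set to 0.5.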

Variant | yeast fitness
A15C A57C | ≤ 0.5
A15G G56A C62U A70C | 0.543
A15C U47A A65C | 0.561
A15G C31G G44C C46G | 0.647
A14U G25A C30G C62G | ≤ 0.5
A15C A70C | 0.751
A15G A37U A40C A43C | ≤ 0.5
A15G C24G C31G G50A | ≤ 0.5
A15G G17C C33A G56C A65C G68A | ≤ 0.5
A15C C27U C30U U32G U35A A37C A57U | ≤ 0.5
A15C C31G A40U | 0.624
A15C G39A U64C A65G | ≤ 0.5
A15U C24U C27U | ≤ 0.5
A15G G41A | 0.854
A15G C29A G58C | 0.503
A15G A20U G68A | 0.545
A14U C31U C34A A45U C49U | ≤ 0.5
A15U A40U G52A G68A | 0.596
A15C C27A | 0.554
A15C U28C G48C | ≤ 0.5
A15G G25A A37G A70C | 0.522
A15G C46G G67A | 0.623
A15U A20U C27G C49G | 0.64
A15C A21U G39A | ≤ 0.5

Variant | yeast fitness
A14U C49A G68A | ≤ 0.5
A15C C33U U47G C49U G52C A70G | 0.585
A15C C31A U35C A45U | ≤ 0.5
A15C U28A C34G A43U G63U U64C | ≤ 0.5
A14U G23C C55G | ≤ 0.5
A15C A40U | 0.833
A14U C30A A43U C49U | 0.545
A15C G51C C61U | ≤ 0.5
A14U C27U C55G | 0.517
A15G U35A G48A A57G C62G | ≤ 0.5
A15G G18A U54A | ≤ 0.5
A15G C30G A42C A43C C46G A65C | ≤ 0.5
A15G U28C C30U A36C A45U G50C | ≤ 0.5
A15G A45U A70U | 0.692
A15G C49A G56A | 0.506
A15G G58C C62G | ≤ 0.5
A15C A36U G39A | ≤ 0.5
A15G A42C C46A | ≤ 0.5
A15U C24U A65G | 0.53
A15U C24A G25A U47C G52C A65U | ≤ 0.5
A15U C27U U28G C33U | ≤ 0.5
A15G G17A G48A | 0.681
A14U U35C U53G | 0.634
A15C G17A G18A A36C | ≤ 0.5

Variant | yeast fitness
A15G C30U C55U | ≤ 0.5
A14U G39A | 0.671
A15C U47A | 1.09
A14U G23U G68C | 0.514
A14U U19A A21C G48C G63A A70G | ≤ 0.5
A14U U19A A21C G48C A70G | 0.505
A15C C30A | 0.666
A15G G41C G51C C61G | 0.726
A15G C46G C61G A65G | 0.756
A14U C34G C66U | ≤ 0.5
A15G C24A C46A | 0.64
A15G U26A A45G C60U C62A | 0.562
A15U C24U A37U U54G | ≤ 0.5
A15C G58A G68A | 0.611
A15U A20G C30A G63C | ≤ 0.5
A15C C27U U28A A40U | ≤ 0.5
A15U C29A C34G C62U G68A | 0.616
A14U C31A C46U G48A C49U | ≤ 0.5
A15C C46U G51A C66A | ≤ 0.5
A15G C24A C34G A65U | ≤ 0.5
A15G A42U A57C | 0.532
A14U U16A C22U C24A G67A A69C | 0.67
A15G C29G C33A G67A | 0.569
A14U U26A C62G | ≤ 0.5

Variant | yeast fitness
A15G C24A U64C | ≤ 0.5
A14U C31A C66A | ≤ 0.5
A15C C24A U53C | ≤ 0.5
A15C U16A A21G U26A C30U C61A A69U | 0.575
A15G C24A C66U | ≤ 0.5
A15U A21C U53C G56C A65G | 0.77
A15C A36U A65C | 0.54
A14U C34G A37C A57C | ≤ 0.5
A15U C29A C34G U59A A69C | ≤ 0.5
A15C G39A A65G | 0.517
A15C G23C C60U A69G | ≤ 0.5
A15C A20U C31G C62A | ≤ 0.5
A14U U26A G58C | ≤ 0.5
A15G U26G C30U G51U G52A | ≤ 0.5
A15C C29U G39C A42U G50U G51C G63A A65U | ≤ 0.5
A15G G48A A65C | 0.686
A15G A20C A43U U54A | ≤ 0.5
A14U G17A A43C C46U | ≤ 0.5
A15G U64G A69C | 0.564
A15G A36U U59A | ≤ 0.5
A15G A21G G39A | 0.649
A14U C46U G48C G63A G68A | ≤ 0.5
A15G C30G C31A C66U | ≤ 0.5
A15C U28C G48C G68U A69U | ≤ 0.5

Variant | yeast fitness
A15C G25C C29U U35C A43U G67C | ≤ 0.5
A15G A43U C60G | ≤ 0.5
A15U A21G C24U C33U A40C A43C C49U C61U | 0.516
A15G G38A A40C G41C C49U | 0.597
A15G C33U A40G G51C A57U | ≤ 0.5
A15G G17A C33U | ≤ 0.5
A15G C29A U47G U54A G58A | ≤ 0.5
A15C C27U G63A | ≤ 0.5
A15C A43G C46A G68A | ≤ 0.5
A15U A57C A65U | 0.794
A14U C24G U54G | ≤ 0.5
A15G U47C G68C | ≤ 0.5
A15C U26A C31G U32A G63A | ≤ 0.5
A15C U16A A21G U26A C30U | ≤ 0.5
A15G C30A C62G | 0.634
A15C C30A G48C G56C | ≤ 0.5
A15C U26C G56A C61U | ≤ 0.5
A15U A21U | 0.708
A15G U35C A36G A37G C61G G67C | ≤ 0.5
A14U G23C C29G G51A G56C | ≤ 0.5
A15U A57G | 0.927
A15U A57C | 0.637
A14U U26G C49G | ≤ 0.5
A15U A36C A40U G58C G67C | ≤ 0.5

Variant | yeast fitness
A15C U59G | 0.673
A14U C60G A70C | ≤ 0.5
A15C C31A U59C G63A A69G | ≤ 0.5
A15C U47G G52C | ≤ 0.5
A15C G39A G67A | ≤ 0.5
A15C C29U G39C A42U G48C G50U G51C A65U | ≤ 0.5
A15U A45C C46A G67A | ≤ 0.5
A14U G23A C31U A43U | ≤ 0.5
A15C G17C | 0.62
A15C C29U C31U G67C | 0.591
A15U A65C G67A | ≤ 0.5
A15C G50A C55U C61G | 0.804
A15C U28A C34G A43U G68C | ≤ 0.5
A15G C31G A40U C60G G67A | 0.529
A15G G23A A36G C55A | ≤ 0.5
A14U G41C | 0.565
A15C U35C C46G | 0.67
A15G A45U | 0.987
A15G G17A U19A U32G | ≤ 0.5
A15U C24A C34G G39U A65G | 0.651
A15C G52C | 0.575
A14U U59A | 0.583
A15G U19C A37U C49U G51A | 0.555
A15C G17A U54C C55G | ≤ 0.5

Variant | yeast fitness
A15G G18A A69U | 0.648
A14U G17A G23C C29U C34G A45C U54G | ≤ 0.5
A15C A21U C62U | 0.53
A15U A43U C62U | 0.611
A15G C24G U28A G52C A65C | ≤ 0.5
A15C A36U | 0.633
A15G A20C C60U | ≤ 0.5
A14U U16G U19A A42G G52A | ≤ 0.5
A15C G17A G38C C62U | ≤ 0.5
A14U G38C C46A | 0.551
A15G G48A C62U | 1.03
A15C G18A U19G G58C | ≤ 0.5
A15G C31U C60U | 0.543
A15U A40C C49U | 0.528
A14U U64C A65G | 0.567
A15G C49G C55G | 0.577
A15C U35A | 0.599
A14U C30U C55G | ≤ 0.5
A15G A42G C61U | 0.579
A15C A36U A42G U59C C60A | ≤ 0.5
A15G C24G C49U | 0.541
A14U U26G G56A A65G C66U | ≤ 0.5
A14U U53C | 0.613
